# According to ChEMBL document CHEMBL4689842, “EUbOPEN Chemogenomics Library wave 1” (2021):
# System: U2OS
# Test: Multiplex assay against U2OS
# Assay type: toxicity, cell-based
# Conditions: human
# Procedure, shortened: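 Hoechst33342, BioTracker Green Microtubule Cytoskeleton Dye, MitoTracker Red and Annexin V Alexa Fluor 680 were added to live cells at seeding, and imaging on a CQ1 microscope at 37°C and 5% CO2 followed compound addition. Gating by CellPathfinder machine learning separated cells into Hoechst high-intensity objects or normal cells, then normal cells into healthy, pyknosed or fragmented nuclei, then pyknosed cells into mitotic or apoptotic. Per cents of healthy-nucleus cells are reported for the tubulin, mitochondrial-mass and membrane-permeability phenotypes.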
# [1] = 12 h, 1 µM, compound concentration 1 uM, replicate 1
# [2] = 12 h, 1 µM, compound concentration 1 uM, replicate 2
# [3] = 12 h, 10 µM, compound concentration 10 uM, replicate 1
# [4] = 12 h, 10 µM, compound concentration 10 uM, replicate 2
# [5] = 24 h, 1 µM, compound concentration 1 uM, replicate 1
# [6] = 24 h, 1 µM, compound concentration 1 uM, replicate 2
# [7] = 24 h, 10 µM, compound concentration 10 uM, replicate 1
# [8] = 24 h, 10 µM, compound concentration 10 uM, replicate 2
# [9] = 48 h, 1 µM, compound concentration 1 uM, replicate 1
# [10] = 48 h, 1 µM, compound concentration 1 uM, replicate 2
# [11] = 48 h, 10 µM, compound concentration 10 uM, replicate 1
# [12] = 48 h, 10 µM, compound concentration 10 uM, replicate 2
smiles,measurement,setting,value
COc1ccc(-c2ccc3ncc4c(c3c2)n(-c2ccc(N3CCNCC3)c(C(F)(F)F)c2)c(=O)n4C)cn1.O=C(O)/C=C\C(=O)O [BGT-226],Population Apoptotic (%),[1],86%
same,Population Fragmented Nuclei (%),[1],50%
same,Population Healthy Nuclei (%),[1],10%
same,Population Hoechst High Intensity Objects (%),[1],14%
same,Population Membrane Permeable-Phenotype (%),[1],58%
same,Population Mitotic Cells (%),[1],13%
same,Population Normal (%),[1],85%
same,Population Pyknosed Nuclei (%),[1],38%
same,Total Cell Count,[1],182
same,Population Apoptotic (%),[2],81%
same,Population Fragmented Nuclei (%),[2],24%
same,Population Healthy Nuclei (%),[2],45%
same,Population Hoechst High Intensity Objects (%),[2],17%
same,Population Membrane Permeable-Phenotype (%),[2],70%
same,Population Mitochondria Different-Phenotype (%),[2],94%
same,Population Mitotic Cells (%),[2],18%
same,Population Normal (%),[2],82%
same,Population Pyknosed Nuclei (%),[2],29%
same,Population Tubulin-Different-Phenotype (%),[2],94%
same,Total Cell Count,[2],45
same,Population Apoptotic (%),[3],97%
same,Population Fragmented Nuclei (%),[3],33%
same,Population Healthy Nuclei (%),[3],1%
same,Population Hoechst High Intensity Objects (%),[3],13%
same,Population Membrane Permeable-Phenotype (%),[3],50%
same,Population Mitochondria Different-Phenotype (%),[3],50%
same,Population Mitotic Cells (%),[3],2%
same,Population Normal (%),[3],86%
same,Population Pyknosed Nuclei (%),[3],65%
same,Population Tubulin-Different-Phenotype (%),[3],50%
same,Total Cell Count,[3],258
same,Population Apoptotic (%),[4],100%
same,Population Fragmented Nuclei (%),[4],70%
same,Population Healthy Nuclei (%),[4],9%
same,Population Hoechst High Intensity Objects (%),[4],62%
same,Population Membrane Permeable-Phenotype (%),[4],24%
same,Population Mitochondria Different-Phenotype (%),[4],32%
same,Population Mitotic Cells (%),[4],0%
same,Population Normal (%),[4],37%
same,Population Pyknosed Nuclei (%),[4],19%
same,Population Tubulin-Different-Phenotype (%),[4],24%
same,Total Cell Count,[4],675
same,Population Apoptotic (%),[5],98%
same,Population Fragmented Nuclei (%),[5],47%
same,Population Healthy Nuclei (%),[5],5%
same,Population Hoechst High Intensity Objects (%),[5],14%
same,Population Membrane Permeable-Phenotype (%),[5],75%
same,Population Mitochondria Different-Phenotype (%),[5],87%
same,Population Mitotic Cells (%),[5],1%
same,Population Normal (%),[5],85%
same,Population Pyknosed Nuclei (%),[5],47%
same,Population Tubulin-Different-Phenotype (%),[5],75%
same,Total Cell Count,[5],181
same,Population Apoptotic (%),[6],83%
same,Population Fragmented Nuclei (%),[6],20%
same,Population Healthy Nuclei (%),[6],40%
same,Population Hoechst High Intensity Objects (%),[6],30%
same,Population Membrane Permeable-Phenotype (%),[6],66%
same,Population Mitochondria Different-Phenotype (%),[6],91%
same,Population Mitotic Cells (%),[6],16%
same,Population Normal (%),[6],69%
same,Population Pyknosed Nuclei (%),[6],40%
same,Population Tubulin-Different-Phenotype (%),[6],91%
same,Total Cell Count,[6],43
same,Population Apoptotic (%),[7],97%
same,Population Fragmented Nuclei (%),[7],39%
same,Population Healthy Nuclei (%),[7],0%
same,Population Hoechst High Intensity Objects (%),[7],15%
same,Population Membrane Permeable-Phenotype (%),[7],100%
same,Population Mitochondria Different-Phenotype (%),[7],100%
same,Population Mitotic Cells (%),[7],2%
same,Population Normal (%),[7],84%
same,Population Pyknosed Nuclei (%),[7],59%
same,Population Tubulin-Different-Phenotype (%),[7],100%
same,Total Cell Count,[7],269
same,Population Apoptotic (%),[8],100%
same,Population Fragmented Nuclei (%),[8],79%
same,Population Healthy Nuclei (%),[8],10%
same,Population Hoechst High Intensity Objects (%),[8],64%
same,Population Membrane Permeable-Phenotype (%),[8],69%
same,Population Mitochondria Different-Phenotype (%),[8],60%
same,Population Mitotic Cells (%),[8],0%
same,Population Normal (%),[8],35%
same,Population Pyknosed Nuclei (%),[8],9%
same,Population Tubulin-Different-Phenotype (%),[8],60%
same,Total Cell Count,[8],614
same,Population Fragmented Nuclei (%),[9],45%
same,Population Healthy Nuclei (%),[9],3%
same,Population Hoechst High Intensity Objects (%),[9],22%
same,Population Membrane Permeable-Phenotype (%),[9],80%
same,Population Mitochondria Different-Phenotype (%),[9],80%
same,Population Normal (%),[9],77%
same,Population Pyknosed Nuclei (%),[9],50%
same,Population Tubulin-Different-Phenotype (%),[9],80%
same,Total Cell Count,[9],185
same,Population Apoptotic (%),[10],100%
same,Population Fragmented Nuclei (%),[10],25%
same,Population Healthy Nuclei (%),[10],35%
same,Population Hoechst High Intensity Objects (%),[10],34%
same,Population Membrane Permeable-Phenotype (%),[10],90%
same,Population Mitochondria Different-Phenotype (%),[10],90%
same,Population Mitotic Cells (%),[10],0%
same,Population Normal (%),[10],65%
same,Population Pyknosed Nuclei (%),[10],39%
same,Population Tubulin-Different-Phenotype (%),[10],90%
same,Total Cell Count,[10],43
same,Population Apoptotic (%),[11],97%
same,Population Fragmented Nuclei (%),[11],40%
same,Population Healthy Nuclei (%),[11],3%
same,Population Hoechst High Intensity Objects (%),[11],18%
same,Population Membrane Permeable-Phenotype (%),[11],71%
same,Population Mitochondria Different-Phenotype (%),[11],85%
same,Population Mitotic Cells (%),[11],2%
same,Population Normal (%),[11],81%
same,Population Pyknosed Nuclei (%),[11],55%
same,Population Tubulin-Different-Phenotype (%),[11],85%
same,Total Cell Count,[11],260
same,Population Apoptotic (%),[12],100%
same,Population Fragmented Nuclei (%),[12],85%
same,Population Healthy Nuclei (%),[12],12%
same,Population Hoechst High Intensity Objects (%),[12],67%
same,Population Membrane Permeable-Phenotype (%),[12],81%
same,Population Mitochondria Different-Phenotype (%),[12],72%
same,Population Mitotic Cells (%),[12],0%
same,Population Normal (%),[12],32%
same,Population Pyknosed Nuclei (%),[12],1%
same,Population Tubulin-Different-Phenotype (%),[12],72%
same,Total Cell Count,[12],534
C=CC(=O)Nc1ccc2[nH]c(=O)n(C3CCN(Cc4ccc(-c5nc6cc[nH]c(=O)c6cc5-c5ccccc5)cc4)CC3)c2c1 [Borussertib],Population Apoptotic (%),[1],25%
same,Population Fragmented Nuclei (%),[1],5%
same,Population Healthy Nuclei (%),[1],91%
same,Population Hoechst High Intensity Objects (%),[1],3%
same,Population Membrane Permeable-Phenotype (%),[1],12%
same,Population Mitochondria Different-Phenotype (%),[1],35%
same,Population Mitotic Cells (%),[1],75%
same,Population Normal (%),[1],96%
same,Population Pyknosed Nuclei (%),[1],2%
same,Population Tubulin-Different-Phenotype (%),[1],29%
same,Total Cell Count,[1],158
same,Population Apoptotic (%),[2],28%
same,Population Healthy Nuclei (%),[2],87%
same,Population Hoechst High Intensity Objects (%),[2],14%
same,Population Membrane Permeable-Phenotype (%),[2],11%
same,Population Mitochondria Different-Phenotype (%),[2],21%
same,Population Mitotic Cells (%),[2],71%
same,Population Normal (%),[2],85%
same,Population Pyknosed Nuclei (%),[2],6%
same,Population Tubulin-Different-Phenotype (%),[2],23%
same,Total Cell Count,[2],124
same,Population Apoptotic (%),[3],54%
same,Population Fragmented Nuclei (%),[3],2%
same,Population Healthy Nuclei (%),[3],84%
same,Population Hoechst High Intensity Objects (%),[3],4%
same,Population Membrane Permeable-Phenotype (%),[3],24%
same,Population Mitochondria Different-Phenotype (%),[3],18%
same,Population Mitotic Cells (%),[3],45%
same,Population Normal (%),[3],95%
same,Population Pyknosed Nuclei (%),[3],13%
same,Population Tubulin-Different-Phenotype (%),[3],38%
same,Total Cell Count,[3],190
same,Population Apoptotic (%),[4],60%
same,Population Fragmented Nuclei (%),[4],6%
same,Population Healthy Nuclei (%),[4],77%
same,Population Hoechst High Intensity Objects (%),[4],8%
same,Population Membrane Permeable-Phenotype (%),[4],33%
same,Population Mitochondria Different-Phenotype (%),[4],28%
same,Population Mitotic Cells (%),[4],40%
same,Population Normal (%),[4],91%
same,Population Pyknosed Nuclei (%),[4],15%
same,Population Tubulin-Different-Phenotype (%),[4],32%
same,Total Cell Count,[4],104
same,Population Apoptotic (%),[5],36%
same,Population Fragmented Nuclei (%),[5],1%
same,Population Healthy Nuclei (%),[5],93%
same,Population Hoechst High Intensity Objects (%),[5],2%
same,Population Membrane Permeable-Phenotype (%),[5],8%
same,Population Mitochondria Different-Phenotype (%),[5],22%
same,Population Mitotic Cells (%),[5],63%
same,Population Normal (%),[5],97%
same,Population Pyknosed Nuclei (%),[5],5%
same,Population Tubulin-Different-Phenotype (%),[5],34%
same,Total Cell Count,[5],220
same,Population Apoptotic (%),[6],37%
same,Population Fragmented Nuclei (%),[6],9%
same,Population Healthy Nuclei (%),[6],84%
same,Population Hoechst High Intensity Objects (%),[6],7%
same,Population Membrane Permeable-Phenotype (%),[6],10%
same,Population Mitochondria Different-Phenotype (%),[6],29%
same,Population Mitotic Cells (%),[6],62%
same,Population Normal (%),[6],92%
same,Population Pyknosed Nuclei (%),[6],6%
same,Population Tubulin-Different-Phenotype (%),[6],28%
same,Total Cell Count,[6],137
same,Population Apoptotic (%),[7],66%
same,Population Fragmented Nuclei (%),[7],6%
same,Population Healthy Nuclei (%),[7],85%
same,Population Hoechst High Intensity Objects (%),[7],2%
same,Population Membrane Permeable-Phenotype (%),[7],13%
same,Population Mitochondria Different-Phenotype (%),[7],19%
same,Population Mitotic Cells (%),[7],33%
same,Population Normal (%),[7],97%
same,Population Pyknosed Nuclei (%),[7],7%
same,Population Tubulin-Different-Phenotype (%),[7],26%
same,Total Cell Count,[7],238
same,Population Apoptotic (%),[8],83%
same,Population Fragmented Nuclei (%),[8],12%
same,Population Healthy Nuclei (%),[8],76%
same,Population Hoechst High Intensity Objects (%),[8],13%
same,Population Membrane Permeable-Phenotype (%),[8],21%
same,Population Mitochondria Different-Phenotype (%),[8],28%
same,Population Mitotic Cells (%),[8],16%
same,Population Normal (%),[8],86%
same,Population Pyknosed Nuclei (%),[8],11%
same,Population Tubulin-Different-Phenotype (%),[8],22%
same,Total Cell Count,[8],121
